Assay outcomes as filed in PubChem BioAssay.
TRPC6 activator: activators of mouse TRPC6 channel; B-score at 10 µM; HEK293-TRPC6 membrane potential dye fluorescence; active compounds read high; 310,000 tested, 0.13% active;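 active means B-score of the integrated fluorescence ratio above library mean plus 3 SD, and starting fluorescence ratio within library mean plus 5 SD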;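 further: higher score means more depolarization so channel activation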
TRPC6 inh: inhibitors of mouse TRPC6 channel; Q61143; HEK293-TRPC6, membrane potential dye, ACh-evoked depolarization; active compounds read low; B-score at 10 µM; 310,000 tested, 1.1% active;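 active means B-score under library mean minus 3 SD, initial fluorescence not abnormally high, positive integrated signal ratio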;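 further: B-score derived from integrated fluorescence ratio over the kinetic read; more negative B-score means stronger inhibition of depolarization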
TRPC4 act: activators of mouse TRPC4 channel; Q9QUQ5; HEK293 TRPC4beta/mu-opioid, Fluo4 calcium fluorescence; active compounds read high; AID 2237; B-score at 10 µM; 310,000 tested, 0.49% active;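 active means B-score above 5 SD of library B-scores, and initial fluorescence ratio not above library mean plus 5 SD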;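 further: positive B-score marks a calcium rise read as TRPC4 activation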
Target sequence (Q9QUQ5 whole entry, looked up): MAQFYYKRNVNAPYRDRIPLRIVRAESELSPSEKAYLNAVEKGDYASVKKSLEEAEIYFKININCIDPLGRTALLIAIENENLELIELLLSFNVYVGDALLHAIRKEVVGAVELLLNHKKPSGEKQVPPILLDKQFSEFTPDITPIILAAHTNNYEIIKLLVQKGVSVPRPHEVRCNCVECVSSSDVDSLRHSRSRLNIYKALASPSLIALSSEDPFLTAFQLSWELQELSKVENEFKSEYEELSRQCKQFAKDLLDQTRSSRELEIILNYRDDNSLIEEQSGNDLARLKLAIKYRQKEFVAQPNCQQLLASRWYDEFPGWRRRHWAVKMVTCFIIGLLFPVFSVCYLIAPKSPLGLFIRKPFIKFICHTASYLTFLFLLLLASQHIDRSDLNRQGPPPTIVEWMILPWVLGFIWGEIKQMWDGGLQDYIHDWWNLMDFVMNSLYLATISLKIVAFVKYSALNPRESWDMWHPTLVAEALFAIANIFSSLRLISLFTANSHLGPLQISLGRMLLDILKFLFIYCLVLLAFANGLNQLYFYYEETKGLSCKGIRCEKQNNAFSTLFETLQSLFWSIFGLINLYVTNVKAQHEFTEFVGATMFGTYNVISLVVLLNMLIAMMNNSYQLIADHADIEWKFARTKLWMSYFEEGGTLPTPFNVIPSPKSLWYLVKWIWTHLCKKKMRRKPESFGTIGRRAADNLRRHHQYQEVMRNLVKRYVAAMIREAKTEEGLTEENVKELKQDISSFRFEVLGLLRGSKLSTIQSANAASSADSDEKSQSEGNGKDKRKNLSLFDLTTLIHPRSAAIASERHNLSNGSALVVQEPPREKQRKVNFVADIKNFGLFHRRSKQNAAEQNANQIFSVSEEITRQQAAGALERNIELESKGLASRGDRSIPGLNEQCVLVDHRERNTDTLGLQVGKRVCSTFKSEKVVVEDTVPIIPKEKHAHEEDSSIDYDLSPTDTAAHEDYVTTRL
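Assay system: HEK293 stable line with TRPC4beta plus mu-opioid receptor; schedule: 45 min room-temperature Fluo4 loading, 110 s read; technique: kinetic Fluo4 calcium fluorescence; evaluation: integrated baseline-normalised fluorescence ratio, converted to per-well B score; controls: buffer (low) and maximal DAMGO (high)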
TRPC4 PAM: TRPC4 (mouse) allosteric potentiation; B-score at 10 µM; Q9QUQ5; 310,000 tested, 0.42% active; HEK293 TRPC4beta/mu-opioid, DAMGO EC20, Fluo-4 Ca2+ flux; active compounds read high; AID 2227;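 active means B-score of calcium response area above 5 SD of library B-scores, with initial fluorescence ratio within 5 SD of library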;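 further: B-score of integrated fluorescence ratio over time as area under calcium response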
TRPC4 inh: TRPC4 (mouse) channel inhibition. Q9QUQ5. HEK293 TRPC4beta/mu-opioid, DAMGO-evoked Fluo4 calcium flux; active compounds read low. B-score at 10 µM. 300,000 tested, 0.39% active. AID 2247;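 active means B-score over 3 SD under the library average, no early fluorescence shift, positive overall ratio signal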
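test system = HEK293 cells with stable TRPC4beta plus mu-opioid receptor expression | detection = Fluo4 Ca2+ flux fluorescence | read-out = integrated fluorescence ratio relative to baseline, converted to per-well B score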
TRPC4 sel inh 2: mouse TRPC4 off-target activity of TRPC6 inhibitors, second screen. shares compounds with TRPC6 inh. AID 2776. inhibition, % at 10 µM. HEK293 TRPC4/MOR, membrane potential dye fluorescence; channel activated by saturating DAMGO dose. 920 tested, 42% active;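 active means compounds whose fluorescence signal differed from control wells by over 3 SD, either direction, in both duplicate plates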
TRPC4 spec: selectivity of TRPC6 inhibitors: effect on mouse TRPC4; shares compounds with TRPC6 inh; HEK293 TRPC4/mu-opioid, membrane potential fluorescence; activity change, negative = inhibition, % at 10 µM; 920 tested, 61% active; AID 2777;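 active means rise or fall in signal beyond 3 SD of buffer-only wells in both replicate plates, either sign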;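 further: integrated kinetic ratio of fluorescence range over baseline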
HEK293 MPD ctr 2-1: second check of TRPC6 inhibitor effects in parental HEK293 cells | 920 tested, 31% active | shares compounds with TRPC6 inh | signal change vs control, % at 10 µM | parental HEK293 membrane potential dye fluorescence; maximal acetylcholine challenge after compound addition;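 active means membrane potential signal moving either way by over 3 SD of the maximum-effect control, in both duplicate plates, meaning non-specific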
HEK293 MPD ctr-1: counter-screen for TRPC6 inhibitors: effect in parental HEK293 cells. parental HEK293 membrane potential dye fluorescence. 920 tested, 60% active. shares compounds with TRPC6 inh. membrane potential signal change, % at 10 µM. AID 2780;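 active means membrane potential signal shifting up or down by more than 3 SD of buffer-only wells, on both duplicate plates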
HEK293 MPD ctr-2: counter-screen for TRPC6 modulators: effect in parental HEK293 cells; shares compounds with TRPC6 inh; membrane potential dye fluorescence; membrane potential signal change, % at 10 µM; 2,400 tested, 51% active; AID 488924;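 active means membrane potential signal moves up or down beyond 5 SD from buffer-only wells, on both duplicate plates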
HEK293 MPD ctr 2-2: second check of TRPC6 modulator effects in parental HEK293 cells | inhibition, % at 10 µM | 2,400 tested, 14% active | shares compounds with TRPC6 inh | membrane potential dye fluorescence; after compound, maximal acetylcholine stimulation;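 active means membrane potential signal drops by more than 5 SD from the mean control signal, in both duplicate plates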;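 further: plate controls were acetylcholine ECmax control wells for no effect and buffer only wells for full effect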
TRPC4/MOR mod: selectivity of TRPC6 modulators against mouse TRPC4; percent change from control (negative = decrease, positive = increase), % at 10 µM; shares compounds with TRPC6 inh; 2,400 tested, 69% active; HEK293 TRPC4/mu-opioid, membrane potential fluorescence;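 active means membrane potential signal moved up or down beyond 5 SD of buffer control wells, in both duplicate plates, actives on both sides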;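 further: plate controls were assay buffer wells for no effect and DAMGO maximal-effect wells for full effect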
TRPC4/MOR inh 2: mouse TRPC4 off-target activity of TRPC6 modulators, second screen. HEK293 TRPC4/mu-opioid, membrane potential dye fluorescence; stimulated with maximal-effect DAMGO. inhibition, % at 10 µM. shares compounds with TRPC6 inh. 2,400 tested, 55% active;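 active means drop in membrane potential signal beyond 5 SD of the control wells in both duplicate plates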;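 further: TRPC4 counter screen for TRPC6 hits run under conditions tuned for TRPC6 not TRPC4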
TRPC6 block conf: mouse TRPC6 inhibitor confirmation; shares compounds with TRPC6 inh; HEK293-TRPC6, membrane potential dye, ACh-evoked depolarization; inhibition, % at 10 µM; 3,300 tested, 43% active; AID 488960;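 active means fluorescence ratio falls more than 5 SD below the full-stimulation control mean, in both duplicate runs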;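 further: integrated fluorescence ratio of peak minus minimum over baseline after agonist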
TRPC6 act conf: mouse TRPC6 activator confirmation | shares compounds with TRPC6 inh | activation, % at 10 µM | AID 488961 | 2,800 tested, 11% active | HEK293-TRPC6 membrane potential dye fluorescence, FDSS;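 active means ratio signal rise beyond 5 SD above unstimulated control wells' mean, seen in both duplicate runs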;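 further: plate controls were buffer EC0 wells for no effect and acetylcholine ECmax response for full effect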
Starred values were filed as active, the others as inactive; i = inactive; / = no result shown. Only some compounds are listed: those with a hit (about 2.3% of all), similar ones and a draw of the others.

SMILES	TRPC6 activator	TRPC6 inh	TRPC4 act	TRPC4 PAM	TRPC4 inh	HEK293 MPD ctr-2	HEK293 MPD ctr 2-2	TRPC4/MOR mod	TRPC4/MOR inh 2	TRPC6 block conf	TRPC6 act conf	others
CCc1ccccc1OCc1nnc(N)s1	i	i	i	i	i	/	/	/	/	/	/
O=C(CSc1nnc2ccc(-c3ccc(F)cc3)nn12)NCC1CCCO1 (stereo unspecified)	i	i	i	i	i	/	/	/	/	/	/
O=C(Nc1nnc2n1CCS2)c1ccc(Br)o1	i	i	i	68*	i	/	/	/	/	/	/
O=C(NCC(c1ccco1)N1CCCC1)c1ccc(Cl)cc1 (stereo unspecified)	i	i	i	i	i	/	/	/	/	/	/
CCOc1ccc(N(C)S(=O)(=O)c2ccc3[nH]cc(C(=O)NCC(OC)OC)c(=O)c3c2)cc1	i	-5.5*	i	i	i	i	i	i	i	i	i
O=C(/C=C/c1ccco1)NC(=S)Nc1ccc(Cl)cn1	i	i	i	i	i	/	/	/	/	/	/
COc1cc(OC)c(-n2cc(-c3ccc(OC)c(OC)c3)[nH]c2=S)cc1Cl	i	i	i	i	i	/	/	/	/	/	/
COc1ccccc1Nc1c2c(nc3ccccc13)CCC2	i	i	i	i	i	/	/	/	/	/	/
CC(=O)c1ccc(Nc2cc(C)nc3ccccc23)cc1	i	-6.9*	i	i	i	102%*	144%*	i	63%*	84%*	i
N#Cc1cc2[nH]c3ccccc3c2[n+](-c2ccc([N+](=O)[O-])cc2)c1N	i	-9.9*	i	i	i	-322%*	94%*	-18%*	97%*	75%*	i
CCOc1ccc2[nH]c(C)c(CN3CCN(CC)CC3)c(=O)c2c1	i	i	i	i	i	/	/	/	/	/	/
c1csc(C2Nc3ccccc3-c3nc4ccccc4n32)c1 (stereo unspecified)	i	-6.6*	i	i	i	/	/	/	/	i	i	TRPC4 sel inh 2=i;TRPC4 spec=9.1%*;HEK293 MPD ctr 2-1=i;HEK293 MPD ctr-1=2.3%*
CC(C)OC(=O)c1c(N)n(CCCN2CCOCC2)c2nc3ccccc3nc12	i	i	i	i	i	/	/	/	/	/	/
CCOc1c2ccoc2nc2c(OC)c(OC)ccc12	i	-5.4*	i	i	i	i	i	i	i	i	/
O=c1c2ccccc2ncn1-c1ccc([N+](=O)[O-])cc1[N+](=O)[O-]	i	i	i	i	i	/	/	/	/	/	/
CCN(CC)CCC/C(=N\O)C(O)(c1ccccc1)c1ccccc1	i	-9.4*	i	i	i	/	/	/	/	88%*	i	TRPC4 sel inh 2=i;TRPC4 spec=0.0%*;HEK293 MPD ctr 2-1=-37%*;HEK293 MPD ctr-1=i
Nc1c2c(nc3ccccc13)CSCC2	i	-7.2*	i	i	i	/	/	/	/	55%*	i	TRPC4 sel inh 2=13%*;TRPC4 spec=-30%*;HEK293 MPD ctr 2-1=i;HEK293 MPD ctr-1=-482%*
CC(=O)[C@H]1[C@H](c2cccc(Cl)c2)C(C#N)(C#N)[C@@H]2c3ccccc3C=CN21	i	i	i	i	i	/	/	/	/	/	/
COc1ccc(OC)c2sc(N(CCN(C)C)C(=O)c3cc(Cl)sc3Cl)nc12	i	-5.5*	102*	i	i	i	i	-42%*	80%*	i	i
O=C(NCC1CCN(c2ccc(S(=O)(=O)N3CCOCC3)cc2)CC1)c1cccc(Cl)c1	i	-6.3*	i	i	i	i	i	-30%*	i	45%*	i
CCCCOc1ccc(S(=O)(=O)N2CCCCCC2)cc1	i	-5.6*	i	i	i	i	i	i	i	46%*	i
CCOC(=O)c1cnc2ccc(OCC)cc2c1NCc1cccnc1	i	i	i	i	i	/	/	/	/	/	/
Cc1cccc(C(=O)NCC(c2ccco2)N(C)C)c1 (stereo unspecified)	i	i	i	i	i	/	/	/	/	/	/
CNCc1c(OCc2ccccc2)ccc2ccccc12	i	-7*	i	i	-6*	/	/	/	/	i	/	TRPC4 sel inh 2=44%*;TRPC4 spec=29%*;HEK293 MPD ctr 2-1=i;HEK293 MPD ctr-1=12%*
Cc1cc(NC(=O)CSc2ccc3nnc(-c4cccs4)n3n2)no1	i	-5.3*	i	i	i	-159%*	i	-36%*	i	i	i
COc1ccc(N(CC(=O)Nc2ccccc2OC)S(=O)(=O)c2ccc(OC)c(OC)c2)cc1	i	i	i	i	i	/	/	/	/	/	/
CCOC(=O)c1ccccc1NC(=O)c1c(F)c(F)c(F)c(F)c1F	i	-6.2*	i	i	i	i	i	i	i	i	i
Cc1cc(C)nc(NC(N)=NCCc2c[nH]c3ccccc23)n1	i	-5*	i	i	i	-222%*	i	-42%*	46%*	54%*	i
